Data as given in the RNAGym collection of RNA variant scans (doi:10.1002/anie.201605470).

B1: Osa-1-4 twister ribozyme (parent)
chain: CCGCCUAACACUGCCAAUGCCGGUCCCAAGCCCGGAUAAAAGUGGAGGGGGCGG

Variants of: B1
Assay: self-cleavage, relative activity (ratio to wild type); higher = more cleavage; co-transcriptional
In short: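 The 48 positions downstream of the cleavage site in a 54-nucleotide Oryza sativa twister ribozyme template were synthesised at 97 % wild-type base and 1 % of each other base. The template was transcribed in vitro at 37 °C for 2 h, with self-cleavage allowed during transcription. Reads with or without upstream sequence after deep sequencing marked cleavage status, and relative activity is fraction cleaved normalised to wild type.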

Variant	self-cleavage
A39C C14A	0.08
A39C C14U	0.11
A39C C14G	0.05
A39U C33U	0.52
A39U C33G	0.07
A39U C33A	0.09
A39G U43A	0.8
A39G U43G	0.36
A39G U43C	0.24
A39G G34C	0.42
A39G G34U	0.68
A39G G34A	0.8
A39G G50U	1
A39G G50A	0.72
A39G G50C	0.84
A39U G45U	0.05
A39U G45C	0.06
A39U G45A	0.12
A39U G19U	0.11
A39U G19C	0.07
A39U G19A	0.35
A39G U12C	0.19
A39G U12G	0.28
A39G U12A	0.69

Variant	self-cleavage
A39G G54U	0.8
A39G G54C	0.76
A39G G54A	0.79
A39C G30C	0.04
A39C G30U	0.03
A39C G30A	0.04
A39G G23A	0.2
A39G G23C	0.07
A39G G23U	0.07
A39C C33U	0.38
A39C C33G	0.07
A39C C33A	0.06
A39U C32A	0.08
A39U C32G	0.1
A39U C32U	0.11
A39U A7C	0.04
A39U A7U	0.08
A39U A7G	0.2
A39G G49A	0.26
A39G G49U	0.1
A39G G49C	0.08
A39G G44A	0.85
A39G G44U	0.89
A39G G44C	0.93

Variant	self-cleavage
A39G C26A	0.06
A39G C26U	0.55
A39G C26G	0.25
A39G G42C	0.16
A39G G42A	0.37
A39G G42U	0.08
A39U C20G	0.09
A39U C20A	0.84
A39U C20U	0.96
A39U G47C	0.07
A39U G47U	0.11
A39U G47A	0.13
A39G C27U	0.11
A39G C27A	0.09
A39G C27G	0.07
A39G U24A	0.09
A39G U24C	0.14
A39G U24G	0.02
A39U C9U	0.74
A39U C9A	0.33
A39U C9G	0.42
A39G C11A	0.62
A39G C11G	0.51
A39G C11U	0.93

Variant	self-cleavage
A39C G22A	0.78
A39C G22C	0.05
A39C G22U	0.41
A39G G19A	0.7
A39G G19C	0.31
A39G G19U	0.26
A39C G47C	0.06
A39C G47A	0.08
A39C G47U	0.1
A39C G45U	0.06
A39C G45A	0.08
A39C G45C	0.05
A39U G22A	0.93
A39U G22C	0.06
A39U G22U	0.67
A39U C11U	0.89
A39U C11A	0.38
A39U C11G	0.24
A39C G35C	0.14
A39C G35U	0.84
A39C G35A	0.78
A39C U24A	0.05
A39C U24G	0.03
A39C U24C	0.06

Variant	self-cleavage
A39U C25U	0.45
A39U C25A	0.06
A39U C25G	0.07
A39U C15U	0.56
A39U C15G	0.23
A39U C15A	0.24
A39G C20A	0.91
A39G C20G	0.13
A39G C20U	0.96
A39U C26G	0.11
A39U C26A	0.04
A39U C26U	0.54
A39G C9U	0.73
A39G C9G	0.66
A39G C9A	0.39
A39G G22A	0.95
A39G G22U	0.26
A39G G22C	0.08
A39U G23U	0.05
A39U G23A	0.26
A39U G23C	0.06
A39C C20A	0.87
A39C C20G	0.1
A39C C20U	0.94

Variant	self-cleavage
A39C C27U	0.09
A39C C27G	0.06
A39C C27A	0.11
A39C G23A	0.12
A39C G23U	0.05
A39C G23C	0.04
A39C G44A	0.71
A39C G44C	0.93
A39C G44U	0.88
A39C A41G	0.23
A39C A41C	0.37
A39C A41U	0.96
A39G C32G	0.14
A39G C32U	0.1
A39G C32A	0.08
A39U C52A	0.96
A39U C52G	1.01
A39U C52U	1
A39U A8G	0.31
A39U A8C	0.08
A39U A8U	0.16
A39C C25G	0.06
A39C C25A	0.06
A39C C25U	0.33

Variant	self-cleavage
A39U A41U	1.03
A39U A41G	0.26
A39U A41C	0.66
A39C G34A	0.63
A39C G34C	0.2
A39C G34U	0.42
A39G G45C	0.07
A39G G45A	0.13
A39G G45U	0.08
A39C U37C	1.02
A39C U37A	0.92
A39C U37G	0.98
A39G G51A	0.67
A39G G51U	0.3
A39G G51C	0.09
A39C C9U	0.55
A39C C9G	0.34
A39C C9A	0.28
A39C C15G	0.16
A39C C15A	0.23
A39C C15U	0.57
A39U G30C	0.05
A39U G30A	0.04
